Measured values from ChEMBL document CHEMBL4825662 (J Med Chem, 2021).
In brackets after ≈: the same amount, converted by molar mass. Each block holds one compound with its values, some of them ahead of it.

Legend:
Human orthopneumovirus [1] = experiment: Antiviral activity against Respiratory syncytial virus A2 infected in African green monkey Vero cells by Plaque reduction assay; assay type: functional, organism-based
[2] = Cytotoxicity against human HepG2 cells by MTT assay; assay type: cell-based
Summary of the method: (§1)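 Viability was assessed by MTT after culture with compound at 0.01 nM to 100 μM, run in parallel with plaque reduction assays. Values are the average of at least two testing occasions.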

Human orthopneumovirus [3] = experiment: Antiviral activity against Respiratory syncytial virus A2 infected in human Hep2 cells by Plaque reduction assay; assay type: functional, organism-based; details: A2, HEp-2
Summary of the method: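 Hep2 cells were infected with RSV strain A2 in the presence of compound. Plaques were detected by immunostaining after 48 h. Values are the average of at least two testing occasions.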

[4] = Cytotoxicity against human Hep2 cells; assay type: cell-based; details: HEp-2 cells
Summary of the method: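 Hep2 cells were cultured in parallel with the plaque assays at compound concentrations of 0.01 nM to 100 μM. Viability was read by MTT, CellTox green or CellTiter-Glo.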

Fusion glycoprotein F0 = Fusion glycoprotein F0 (Human respiratory syncytial virus A (strain A2), UniProt P03420); experiment: Inhibition of Respiratory syncytial virus fusion protein
Summary of the method: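 293T cells cotransfected with codon-optimized RSV A2 F plasmid and a GAL4-responsive luciferase reporter, mixed after 24 h with a second 293T population expressing GAL4-NF-κB transactivator. Threefold serial compound dilutions present during mixing; F-mediated fusion read as luciferase after 24 h. IC₅₀ averaged over at least two testing occasions.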

Human orthopneumovirus [5] = experiment: Antiviral activity against Respiratory syncytial virus A2 by Plaque reduction assay; assay type: functional, organism-based
Summary of the method: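 Vero cells were infected with RSV A2 for 48 h with compound at 0.01 nM to 100 μM. Plaques were detected by immunostaining. Values are the average of at least two testing occasions.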

[6] = Cytotoxicity against African green monkey Vero cells by MTT assay; assay type: cell-based; details: chlorocebus sabaeus; summary of the method: as §1
[7] = Intrinsic clearance in Sprague-Dawley rat liver microsomes preincubated followed by NADPH addition and measured up to 45 mins by LC-MS/MS analysis; assay type: ADME, Microsome
[8] = Intrinsic clearance in Beagle dog liver microsomes preincubated followed by NADPH addition and measured up to 45 mins by LC-MS/MS analysis; assay type: ADME, Canis lupus familiaris, Microsome
[9] = Intrinsic clearance in human liver microsomes preincubated followed by NADPH addition and measured up to 45 mins by LC-MS/MS analysis; assay type: ADME, Microsome
[10] = Clearance in CD1 mouse at 1 mg/kg, iv measured after 0.083 to 24 hrs by UHPLC-TOF method; assay type: ADME, organism-based; details: in vivo, time 0.083-24 hrs
[11] = Volume of distribution at steady state in CD1 mouse at 1 mg/kg, iv measured after 0.083 to 24 hrs by UHPLC-TOF method; assay type: ADME, organism-based; details: in vivo, time 0.083-24 hrs, read-out: Vdss
Summary of the method: (§2)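 Male CD-1 mice, acclimatized and individually housed, dosed IV and PO as amorphous-solid suspension. Terminal cardiac-puncture blood into heparinized tubes on wet ice, centrifuged at 4 °C within 15 min; plasma snap-frozen at −20 °C. IV arm sampled 2 min–24 h, oral arm 5 min–24 h. Plasma analysed by UHPLC-quadrupole-TOF MS.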

[12] = Apparent permeability across basolateral side to apical side in MDCK-MDR1 cells at 10 uM measured at 60 mins by LC-MS/MS analysis; assay type: ADME, cell-based, Canis lupus familiaris; details: dog
[13] = Half life in CD1 mouse at 10 mg/kg, po measured after 0.083 to 24 hrs by UHPLC-TOF method; assay type: ADME, organism-based; details: in vivo, time 0.083-24 hrs
[14] = Tmax in CD1 mouse at 10 mg/kg, po measured after 0.083 to 24 hrs by UHPLC-TOF method; assay type: ADME, organism-based; details: in vivo, time 0.083-24 hrs; summary of the method: as §2
[15] = Cmax in CD1 mouse at 10 mg/kg, po measured after 0.083 to 24 hrs by UHPLC-TOF method; assay type: ADME, organism-based; set-up: route oral, time 0.083-24 hrs, dose 10 mg/kg; details: in vivo
[16] = Oral bioavailability in CD1 mouse at 10 mg/kg measured after 0.03 to 24 hrs by UHPLC-TOF method; assay type: ADME, organism-based; details: in vivo, time 0.03-24 hrs; summary of the method: as §2
Human orthopneumovirus [17] = experiment: Antiviral activity against Respiratory syncytial virus A2 infected in human Huh7 cells by Plaque reduction assay; assay type: functional, organism-based; details: A2, Huh-7
Summary of the method: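 Huh-7 cells were infected with RSV strain A2 in the presence of compound. Values are the average of at least two testing occasions.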

[18] = Half life in Sprague-Dawley rat liver microsomes preincubated followed by NADPH addition and measured up to 45 mins by LC-MS/MS analysis; assay type: ADME, Microsome
[19] = Half life in Beagle dog liver microsomes preincubated followed by NADPH addition and measured up to 45 mins by LC-MS/MS analysis
[20] = Half life in human liver microsomes preincubated followed by NADPH addition and measured up to 45 mins by LC-MS/MS analysis; assay type: ADME, Microsome
[21] = Thermodynamic solubility in PBS at 1 to 100 uM at pH 7.4 by HPLC-UV method; assay type: physicochemical; details: dose 1-100 µM, read-out: Therm_solubility
[22] = Apparent permeability across apical to basolateral side in MDCK-MDR1 cells at 10 uM measured at 60 mins by LC-MS/MS analysis; assay type: ADME, cell-based, Canis lupus familiaris; details: dog
[23] = Efflux ratio of apparent permeability in MDCK-MDR1 cells at 10 uM measured at 60 mins by LC-MS/MS analysis; assay type: ADME, cell-based, Canis lupus familiaris; details: dog
[24] = Protein binding in rat plasma assessed as unbound fraction at 5 uM by LC-MS/MS analysis based equilibrium dialysis method; assay type: ADME, cell-free
[25] = Protein binding in dog plasma assessed as unbound fraction at 5 uM by LC-MS/MS analysis based equilibrium dialysis method; assay type: ADME, cell-free, Canis lupus familiaris
[26] = Protein binding in human plasma assessed as unbound fraction at 5 uM by LC-MS/MS analysis based equilibrium dialysis method; assay type: ADME, cell-free
[27] = Cmax in Sprague-Dawley rat at 5 mg/kg, po administered via gavage measured after 0.02 to 24 hrs by tandem liquid chromatography/mass spectrometry; assay type: ADME, organism-based; set-up: route oral, dose 5 mg/kg, time upper 24 hrs, time lower 0.02 hrs; details: in vivo
Summary of the method: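 Male Sprague–Dawley rats weighing 200–250 g, 3 per route, were used. The i.v. bolus was 1 mg/kg at 1 mg/mL in 40:60 dimethylacetamide/saline. Oral gavage doses were 5 or 10 mg/kg at 5 mg/mL in 1% methyl cellulose with 0.1% Tween 80. Heparinized blood was taken at 0.02–24 h (ten time points). Plasma was analyzed by LC-MS/MS after acetonitrile precipitation.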

[28] = Clearance in Sprague-Dawley rat at 1 mg/kg, iv administered […] measured after 0.02 to 24 hrs by tandem liquid chromatography/mass spectrometry; assay type: ADME, organism-based; details: in vivo, time 0.02-24 hrs
[29] = Volume of distribution at steady state in Sprague-Dawley rat at 1 mg/kg, iv administered […] measured after 0.02 to 24 hrs by tandem liquid chromatography/mass spectrometry; assay type: ADME, organism-based; details: in vivo, time 0.02-24 hrs, read-out: Vdss
Summary of the method: (§3)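 Male Sprague–Dawley rats (200–250 g), 3 per route. IV bolus at 1 mg/kg, 1 mg/mL in 40:60 dimethylacetamide/saline; oral gavage at 5 or 10 mg/kg, 5 mg/mL in 1% methyl cellulose, 0.1% Tween 80 in water. Serial blood at 0.02–24 h (ten points) into heparin, spun at 4 °C, plasma frozen; acetonitrile protein precipitation, ESI LC-MS/MS with matrix curve and internal standards.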

[30] = Oral bioavailability in Sprague-Dawley rat at 10 mg/kg administered via gavage measured after 0.02 to 24 hrs by tandem liquid chromatography/mass spectrometry; assay type: ADME, organism-based; details: in vivo, time 0.02-24 hrs; summary of the method: as §3

Chain of Fusion glycoprotein F0 (P03420 26-109 limits assumed): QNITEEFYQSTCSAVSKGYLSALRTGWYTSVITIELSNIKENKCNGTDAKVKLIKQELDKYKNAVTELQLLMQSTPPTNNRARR
Chain of Fusion glycoprotein F0 (P03420 137-574 limits assumed): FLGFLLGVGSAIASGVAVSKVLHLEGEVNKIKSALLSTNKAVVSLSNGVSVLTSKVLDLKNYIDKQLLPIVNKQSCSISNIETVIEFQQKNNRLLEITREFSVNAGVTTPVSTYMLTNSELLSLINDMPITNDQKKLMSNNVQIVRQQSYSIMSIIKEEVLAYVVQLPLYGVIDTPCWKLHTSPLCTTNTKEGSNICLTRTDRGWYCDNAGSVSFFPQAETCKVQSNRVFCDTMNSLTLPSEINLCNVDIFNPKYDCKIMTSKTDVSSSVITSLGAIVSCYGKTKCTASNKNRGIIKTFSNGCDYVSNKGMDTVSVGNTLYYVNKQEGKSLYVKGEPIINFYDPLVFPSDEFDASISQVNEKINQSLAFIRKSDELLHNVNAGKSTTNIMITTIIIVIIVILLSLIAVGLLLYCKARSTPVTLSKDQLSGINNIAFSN

EC50 (Human orthopneumovirus [1]): 10200 nM
Compound: O=C(O)c1ccc2c(c1)nc(CN1C(=O)C3(CC3)c3ccc(F)cc31)n2CCCC(F)(F)F
CC50 [2]: > 25000 nM

EC50 (Human orthopneumovirus [3]): 21.1 nM
Compound: N=C(N)NCc1ccc2c(c1)nc(CN1C(=O)C3(CC3)c3ccc(F)cc31)n2CCCC(F)(F)F
CC50 [4]: > 20000 nM

Compound: CC(C)CCn1c(CN2C(=O)C3(CCOCC3)c3ccccc32)nc2cc(CN)ccc21
IC50 (Fusion glycoprotein F0): 0.69 nM
EC50 (Human orthopneumovirus [5]): 3.4 nM

EC50 (Human orthopneumovirus [1]): 3400 nM
Compound: CC(C)CCn1c(CN2C(=O)C3(CC3)Cc3ccccc32)nc2cc(CN)ccc21
CC50 [6]: 33400 nM

Compound: CC(C)CCn1c(CN2C(=O)C3(CC3)c3cccnc32)nc2cc(CN)ccc21
Microsomal intrinsic clearance [7]: 328 µL/min
intrinsic clearance [8]: 71.3 µL/min
intrinsic clearance (CLint) [9]: 177 µL/min
clearance [10]: 81.1 mL/min/kg
Vd [11]: 4.5 L/kg
Papp B→A at 1 h, 10 µM [12]: 0.1 ×10⁻⁶ cm/s
half-life [13]: 1 h
Tmax [14]: 2 h
Cmax [15]: 200 ng/mL
bioavailability [16]: 18.1%
IC50 (Fusion glycoprotein F0): 0.9 nM
EC50 (Human orthopneumovirus [5]): 4.1 nM

EC50 (Human orthopneumovirus [17]): 3.6 nM
Compound: NCc1ccc2c(c1)nc(CN1C(=O)C3(CC3)c3ccc(F)cc31)n2CCCCO
CC50 [2]: > 25000 nM

EC50 (Human orthopneumovirus [1]): 181 nM
Compound: CC(C)CCn1c(CN2C(=O)C3(CC3)c3c(Cl)cccc32)nc2cc(CN)ccc21
CC50 [6]: 5200 nM

EC50 (Human orthopneumovirus [3]): 107 nM
Compound: CC(=O)NCc1ccc2c(c1)nc(CN1C(=O)C3(CC3)c3ccc(F)cc31)n2CCCC(F)(F)F
CC50 [4]: > 20000 nM

Microsomal intrinsic clearance [7]: 9.4 µL/min
intrinsic clearance [8]: 5.02 µL/min
intrinsic clearance (CLint) [9]: 4.6 µL/min
half-life [18]: 2.45 h
half-life [19]: 4.6 h
half-life [20]: 5 h
clearance [10]: 82.7 mL/min/kg
Vd [11]: 3.8 L/kg
solubility thermodynamic [21]: 313 µM (≈ 136 µg/mL)
Papp A→B at 1 h, 10 µM ([22]; MDCK-MDR1): 0.1 ×10⁻⁶ cm/s
Papp B→A at 1 h, 10 µM [12]: 2.8 ×10⁻⁶ cm/s
efflux ratio at 1 h, 10 µM ([23]; MDCK-MDR1): 21
half-life [13]: 0.9 h
Tmax [14]: 0.1 h
Cmax [15]: 47.8 ng/mL
bioavailability [16]: 4.4%
EC50 (Human orthopneumovirus [17]): 1.6 nM
Compound: NCc1ccc2c(c1)nc(CN1C(=O)C3(CC3)c3ccc(F)cc31)n2C1CCC(O)CC1 (configuration not stated)
CC50 [2]: > 25000 nM

EC50 (Human orthopneumovirus [1]): 2380 nM
Compound: CC(C)CCn1c(CN2C(=O)C3(CC3)c3cccc(Cl)c32)nc2cc(CN)ccc21
CC50 [6]: 21700 nM

EC50 (Human orthopneumovirus [1]): 40.8 nM
fraction unbound at 5 µM [24]: 0.104
fraction unbound at 5 µM [25]: 0.147
fraction unbound at 5 µM [26]: 0.42
Microsomal intrinsic clearance [7]: 37.8 µL/min
intrinsic clearance [8]: 2.23 µL/min
intrinsic clearance (CLint) [9]: 7 µL/min
solubility thermodynamic [21]: 1230 µM (≈ 500 µg/mL)
Papp ([22]; mdck-mdr1, 1 h, 10 µM): 0.19 10^-6 cm/s
Ratio ([23]; mdck-mdr1, 1 h, 10 µM): 227
Cmax [27]: 31.3 ng/mL
clearance [28]: 108 mL/min/kg
Vd [29]: 11.9 L/kg
bioavailability [30]: 8.8%
Compound: CC(C)CCn1c(CN2C(=O)C3(CC3)c3cccc(F)c32)nc2cc(CN)ccc21
CC50 [6]: 31100 nM

EC50 (Human orthopneumovirus [1]): 454 nM
Compound: CCNC(=N)c1ccc2c(c1)nc(CN1C(=O)C3(CC3)c3ccc(F)cc31)n2CCCC(F)(F)F
CC50 [2]: > 25000 nM

Compound: CC(C)CCn1c(CN2C(=O)C3(CC3)c3ccncc32)nc2cc(CN)ccc21
IC50 (Fusion glycoprotein F0): 0.9 nM
EC50 (Human orthopneumovirus [5]): 2.1 nM

EC50 (Human orthopneumovirus [1]): 444 nM
Compound: N#Cc1ccc2c(c1)nc(CN1C(=O)C3(CC3)c3ccc(F)cc31)n2CCCC(F)(F)F
CC50 [2]: 23700 nM
